Data reported in publication PMC9214341 (Acta Pharmaceutica Sinica. B, 2021).

Key:
[1] = tested on: tumor infiltrating immune cells; experiment: Flow cytometry analysis of tumor-infiltrating immune cells; format: in vivo, BALB/c mice; details: CT26 tumor-bearing mice, 16 mg/kg daily, 5 days
Outline: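 Tumor-bearing mice (n = 5) got vehicle or test compound. Tumors were cut up and digested in RPMI 1640 with 0.1% type IV collagenase and 0.01% DNase I at 37 °C for 45 min, passed through a 70 μm strainer, and red cells lysed. Cells were Fc-blocked on ice for 15 min and surface-stained on ice for 30 min. MDSCs were scored as a proportion of CD45⁺ cells (mean ± SEM).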

CT26 cells = experiment: SRB cell proliferation assay, CT26; format: cell-based, murine; details: gradient concentrations, 72 h
MC38 cells = experiment: SRB cell proliferation assay, MC38; format: cell-based, murine; details: gradient concentrations, 72 h

`O=C(/C=C/c1cccnc1)NCCCCC1CCN(C(=O)c2ccccc2)CC1` [FK866] was tested, and the “infiltrating MDSCs in CT26 tumors” value [1] was “did not affect”, the cell growth sensitivity (CT26 cells) was “did not show the apparent growth dependency” and the cell growth sensitivity (MC38 cells) was “did not show the apparent growth dependency”.
